CHRM5 PAM: potentiates acetylcholine response at human M5 receptor. P08912. CHO-K1 hM5, Fluo-8 calcium, ACh EC20 PAM; 0% = ACh EC20, 100% = ACh EC100. activation, % at 3 µM. 360,000 tested, 0.3% active. AID 624038;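 active = activation above the run cutoff, the mean activation of all test compounds plus 3 SD, cut at about 18% in these data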
Target sequence (P08912 whole entry, looked up): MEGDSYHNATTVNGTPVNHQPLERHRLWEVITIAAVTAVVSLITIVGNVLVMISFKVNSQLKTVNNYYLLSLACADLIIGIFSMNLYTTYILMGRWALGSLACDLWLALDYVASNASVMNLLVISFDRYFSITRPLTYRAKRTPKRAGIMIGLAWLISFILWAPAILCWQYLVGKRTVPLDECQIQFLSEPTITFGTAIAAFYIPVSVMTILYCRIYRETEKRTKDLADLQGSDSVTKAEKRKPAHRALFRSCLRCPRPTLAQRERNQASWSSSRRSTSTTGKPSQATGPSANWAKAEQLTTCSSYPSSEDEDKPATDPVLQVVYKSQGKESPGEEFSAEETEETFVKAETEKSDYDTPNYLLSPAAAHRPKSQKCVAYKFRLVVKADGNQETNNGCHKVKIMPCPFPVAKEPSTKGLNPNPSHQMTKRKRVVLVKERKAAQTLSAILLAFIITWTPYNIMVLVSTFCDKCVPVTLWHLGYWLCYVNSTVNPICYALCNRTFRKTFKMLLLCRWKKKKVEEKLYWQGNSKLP
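Replicates: One well per compound, no replicates | System: Human M5 receptor in CHO-K1 cells | Benchmarks: Low control EC20 acetylcholine (0%), high control EC100 acetylcholine (100%) | Probe or stimulus: Acetylcholine, EC20 level | Times: Fluo-8 loading 80 min at 37 °C plus 30 min room temperature | Signal: Intracellular calcium via Fluo-8 fluorescence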
M4 antag: blocks acetylcholine activation of human M4 receptor; inhibition, % at 3 µM; CHO-hM4 cells, ACh EC80, Fluo-8 calcium fluorescence; AID 624125; 360,000 tested, 0.73% active; P08173;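 active = inhibition above its plate's cutoff, the mean inhibition of sample wells plus 3 SD, cut at about 27% in these data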
CHRM4 PAM: positive allosteric modulators of human muscarinic M4 receptor. P08173. CHO-K1 hM4/Gqi5, Fluo-8 calcium fluorescence, ACh EC20; 0% = ACh EC20, 100% = maximal ACh. activation, % at 3 µM. 360,000 tested, 0.4% active. AID 624126;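 active = activation above its plate's cutoff, the mean activation of sample wells plus 3 SD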
CHRM5 antagonist: blocks acetylcholine activation of human M5 receptor. inhibition, % at 3 µM. 360,000 tested, 0.59% active. CHO-hM5 cells, Fluo-8 calcium fluorescence, ACh EC80. AID 624040;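 active = inhibition above a per-plate cutoff, the mean of that plate's test compounds plus 3 SD, cut at about 27% in these data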
CHRM4 agonist: agonists of human muscarinic M4 receptor (CHRM4). CHO-K1 hM4/Gqi5, Fluo-8 calcium fluorescence; vehicle 0%, full acetylcholine response 100%. activation, % at 3 µM. 360,000 tested, 0.14% active. AID 624127;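 active = activation above the run mean over all test wells plus 3 SD, cut at about 32% in these data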;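 also: peak over basal fluorescence ratio per well then scaled between controls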
CHRM5 agonist: agonists of human muscarinic M5 receptor (CHRM5). P08912. CHO-K1 hM5 cells, Fluo-8 calcium fluorescence; 0% DMSO wells, 100% maximal acetylcholine response. activation, % at 3 µM. 360,000 tested, 0.19% active;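 active = activation above the run's mean over test compounds plus 3 SD, cut at about 23% in these data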;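 also: signal is peak over basal fluorescence ratio across the kinetic read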
Large screens that a line does not name were inactive. Shown are actives, neighbours in structure and some others; about 1.8% of the full set was active somewhere.

COc1cc(OC)cc(C(=O)Nc2cccc(N3CCCC3)c2)c1	M4 antag 28
O=C(CN1C(=O)NC2(CCc3ccccc32)C1=O)NCc1ccc(Cl)cc1 (stereo not given)	CHRM4 PAM 24
Cc1ccc2cc(CN(Cc3ccc4c(c3)OCO4)Cc3nnnn3Cc3ccco3)c(=O)[nH]c2c1C	CHRM4 PAM 23
Cc1cccc(C)c1NC(=O)CN(C)C(=O)c1ccc(OCc2ccccc2)cc1	CHRM4 PAM 16
COc1ccccc1OCc1ccc(C(=O)N2CCOCC2)o1	none
COc1ccc(-c2cc(C(=O)N(C)Cc3cccc(OC)c3OC)c3ccccc3n2)cc1OC	none
CCOC(=O)C1CCN(S(=O)(=O)c2ccc3c(c2)CCN3C(C)=O)CC1	CHRM5 antagonist 32
O=C(/C=C/c1cccc(O)c1)c1cccnc1	none
CCc1ccc2c(c1)NC(=O)C2(C)Cc1ccc(Cl)s1 (stereo not given)	none
CCCN(CC(=O)Nc1ccccc1C)C(=O)CCCOc1ccc(Br)cc1	none
COc1ccc(-c2nnc(N3CCOCC3)c3ccccc23)cc1	none
CC(CCc1ccc(O)cc1)NC(c1ccccc1)c1ccc(Cl)cc1 (stereo not given)	none
CN(C)S(=O)(=O)c1ccc(C(=O)Nc2ccc(CN3CCCC3)cc2)cc1	M4 antag 69
CC(O)CNc1nc2sc3c(c2c(=O)n1CCc1ccccc1)CCCCC3 (stereo not given)	none
Cc1cc(Br)ccc1NC(=O)CN(C)C(=O)Cn1c(=O)cnc2ccccc21	none
CC(=O)Oc1ccccc1N1C(=O)c2ccc(C(=O)O)cc2C1=O	M4 antag 31.0
NC(=O)c1ccsc1NC(=O)COC(=O)c1ccc(Cl)cc1	none
CCOC(=O)CSC(=S)NC(=O)c1ccc(OC)cc1	CHRM4 PAM 35.4
Nc1nc(SCC(=O)Nc2ccc(OCc3ccccc3)cc2)n[nH]1	none
CC(=O)c1c(C)[nH]c(C)c1C(C)=O	CHRM5 PAM 27, CHRM4 PAM 32
CC1CCCC(C)N1C(=O)CN1C(=O)C(C)(C)Oc2ccc(C(=O)NC3CCCCC3)cc21 (stereo not given)	none
c1ccc(-n2c3ccccc3c3ccccc32)cc1	CHRM5 PAM 19
COc1cccc(NC(=O)CSCC(=O)O)c1	CHRM4 PAM 32.7
C/C(=N\OCc1ccc(C#N)cc1)c1ccc(S(=O)(=O)N(C)C)cc1	CHRM5 antagonist 27.5
CC[C@]12c3[nH]c4ccc(Cl)cc4c3CCN1C(=O)[C@@H](CC(=O)NCc1ccc(OC)c(OC)c1)C[C@@H]2C(=O)N1CCN(C(=O)C2CC2)CC1	none
COc1ccc(-c2c(C)oc3c(CN4CCOCC4)c(O)ccc3c2=O)cc1OC	none
CCCCn1nnnc1NCc1cccnc1	CHRM5 antagonist 31.1
O=C(c1ccc(Cl)cc1)N1CCN(c2ccc([N+](=O)[O-])c(NCc3cccnc3)c2)CC1	CHRM4 PAM 26.0
O=C(COC(=O)CCC1CCCC1)Nc1ccccc1OC(F)F	CHRM4 PAM 22.1
CCOC(=O)CN(c1sc(C)c(C)c1C(=O)OCC)S(=O)(=O)c1ccc(C)cc1	none
Cc1ccc(-c2noc(-c3ccno3)n2)cc1	CHRM4 PAM 30.6
c1ccc2c(c1)CCc1ccccc1C2=C1CCNCC1	M4 antag 99, CHRM5 antagonist 99
COCCCN(C(=O)c1ccccc1)c1nc(-c2ccc(OC)cc2)cs1	none
CC1CCN(CCCCOc2ccc(C(=O)c3ccccc3)cc2)CC1	M4 antag 42.2
Cc1ccc2[nH]c(-c3ccccc3)c(CN3CCCC3)c(=O)c2c1	CHRM5 PAM 20
CC(=O)CCC(=O)CNC(=O)CC[C@H]1O[C@@H](n2ccc(=O)[nH]c2=O)[C@H](O)[C@@H]1O	none
CCNC(=S)N/N=C/c1ccc(OCC(=O)Nc2ccc(OC)cc2)c(OC)c1	M4 antag 32

Source: PubChem (The Scripps Research Institute Molecular Screening Center)
